Measured values: ChEMBL document CHEMBL4261600 (Eur J Med Chem, 2018)

Tests used:
[1] = MRT (0 to infinity) in beagle dog at 10 mg/kg, po by LC-MS/MS analysis; format: ADME, organism-based, Canis lupus familiaris; conditions: in vivo
[2] = system: ALK tyrosine kinase receptor (Homo sapiens), Q9UM73 [C1156Y]; experiment: Binding affinity to wild-type human partial length ALK C1156Y mutant (I1088 to E1409 residues) expressed in mammalian expression system assessed as remaining unbound target protein level at 1000 nM by Kinomescan method relative to control
Procedure, shortened: (§1)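 Profiled in a KINOMEscan binding panel with the inhibitor at a single concentration of 1 μM. Binding to each kinase was read out as percent of control, relative to a DMSO control. Strong binders were defined as those with a percent control value below 1.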

[3] = molecular target: Serine/threonine-protein kinase BRSK1 (Homo sapiens) (UniProt Q8TDC3); experiment: Binding affinity to wild-type human partial length BRSK1 (M1 to E754 residues) expressed in bacterial expression system assessed as remaining unbound target protein level at 1000 nM by Kinomescan method relative to control; procedure, shortened: as §1
[4] = molecular target: Calcium/calmodulin-dependent protein kinase kinase 2 (Homo sapiens) (UniProt Q96RR4); experiment: Binding affinity to wild-type human partial length CAMKK2 (D65 to V471 residues) expressed in bacterial expression system assessed as remaining unbound target protein level at 1000 nM by Kinomescan method relative to control; procedure, shortened: as §1
[5] = molecular target: Cyclin-dependent kinase 4/cyclin D1 (Homo sapiens) (UniProt P11802+P24385); experiment: Binding affinity to wild-type human full length CDK4/cyclinD1 (M1 to E303 residues) expressed in mammalian expression system assessed as remaining unbound target protein level at 1000 nM by Kinomescan method relative to control
Procedure, shortened: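 KINOMEscan competitive binding profile at 1 μM inhibitor. Remaining target binding reported as percent of DMSO control.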

[6] = molecular target: Cyclin-dependent kinase-like 1 (Homo sapiens) (UniProt Q00532); experiment: Binding affinity to wild-type human full length CDKL1 (M1 to I358 residues) expressed in mammalian expression system assessed as remaining unbound target protein level at 1000 nM by Kinomescan method relative to control
Procedure, shortened: (§2)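 Single-point competition binding screen across a panel of 468 kinases and mutants, with the inhibitor at 1 μM. Binding is read out as percent of a DMSO control, and targets below 1 percent control were classed as strong binders.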

[7] = molecular target: Macrophage colony-stimulating factor 1 receptor (Homo sapiens) (UniProt P07333); experiment: Binding affinity to wild-type human partial length autoinhibited CSF1R (Y538 to S939 residues) expressed in mammalian expression system assessed as remaining unbound target protein level at 1000 nM by Kinomescan method relative to control
[8] = molecular target: Megakaryocyte-associated tyrosine-protein kinase (Homo sapiens) (UniProt P42679); experiment: Binding affinity to wild-type human full length CTK (M43 to P508 residues) expressed in mammalian expression system assessed as remaining unbound target protein level at 1000 nM by Kinomescan method relative to control; procedure, shortened: as §2
[9] = system: Epidermal growth factor receptor (Homo sapiens), P00533 [UNDEFINED MUTATION]; experiment: Binding affinity to human partial length EGFR L747-E749del/A750P mutant expressed in bacterial expression system assessed as remaining unbound target protein level at 1000 nM by Kinomescan method relative to control
Procedure, shortened: (§3)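 KINOMEscan competition-binding profiling across the panel of 468 kinases and mutants, with inhibitor tested at 1 μM. Binding is expressed as percent of control, with DMSO as the reference control.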

[10] = system: Receptor-type tyrosine-protein kinase FLT3 (Homo sapiens), P36888 [N841I]; experiment: Binding affinity to human partial length FLT3 N841I mutant (V592 to Y969 residues) expressed in bacterial expression system assessed as remaining unbound target protein level at 1000 nM by Kinomescan method relative to control; procedure, shortened: as §3
[11] = system: Leucine-rich repeat serine/threonine-protein kinase 2 (Homo sapiens), Q5S007 [G2019S]; experiment: Binding affinity to human partial length LRRK2 G2019S mutant (H970 to E2527 residues) expressed in mammalian expression system assessed as remaining unbound target protein level at 1000 nM by Kinomescan method relative to control; procedure, shortened: as §3
[12] = molecular target: Mitogen-activated protein kinase kinase kinase kinase 5 (Homo sapiens) (UniProt Q9Y4K4); experiment: Binding affinity to wild-type human partial length MAP4K5 (M1 to P297 residues) expressed in bacterial expression system assessed as remaining unbound target protein level at 1000 nM by Kinomescan method relative to control
Procedure, shortened: (§4)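 KINOMEscan binding panel of 468 kinases/mutants. Inhibitor was tested at a single concentration of 1 μM. Binding is reported as percent of control, defined relative to a DMSO control.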

[13] = molecular target: Dual specificity mitogen-activated protein kinase kinase 3 (Homo sapiens) (UniProt P46734); experiment: Binding affinity to wild-type human full length MEK3 (M1 to S318 residues) expressed in mammalian expression system assessed as remaining unbound target protein level at 1000 nM by Kinomescan method relative to control
Procedure, shortened: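 KINOMEscan competition binding profile across a panel of 468 kinases and mutants, with the inhibitor tested at a single concentration of 1 μM. Binding is reported as percent of control, meaning signal relative to a DMSO control.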

[14] = molecular target: Serine/threonine-protein kinase 26 (Homo sapiens) (UniProt Q9P289); experiment: Binding affinity to wild-type human full length MST4 (M1 to P416 residues) expressed in mammalian expression system assessed as remaining unbound target protein level at 1000 nM by Kinomescan method relative to control; procedure, shortened: as §2
[15] = molecular target: Myosin light chain kinase 2, skeletal/cardiac muscle (Homo sapiens) (UniProt Q9H1R3); experiment: Binding affinity to wild-type human partial length MYLK2 (D258 to K570 residues) expressed in bacterial expression system assessed as remaining unbound target protein level at 1000 nM by Kinomescan method relative to control; procedure, shortened: as §4
[16] = molecular target: Serine/threonine-protein kinase PAK 5 (Homo sapiens) (UniProt Q9P286); experiment: Binding affinity to wild-type human partial length PAK7 (Y400 to H719 residues) expressed in bacterial expression system assessed as remaining unbound target protein level at 1000 nM by Kinomescan method relative to control
[17] = molecular target: Serine/threonine-protein kinase PLK3 (Homo sapiens) (UniProt Q9H4B4); experiment: Binding affinity to wild-type human partial length PLK3 (A42 to L334 residues) expressed in mammalian expression system assessed as remaining unbound target protein level at 1000 nM by Kinomescan method relative to control
[18] = system: Proto-oncogene tyrosine-protein kinase receptor Ret (Homo sapiens), P07949 [M918T]; experiment: Binding affinity to human partial length RET M918T mutant (E713 to D1014 residues) expressed in bacterial expression system assessed as remaining unbound target protein level at 1000 nM by Kinomescan method relative to control; procedure, shortened: as §3
[19] = molecular target: Ribosomal protein S6 kinase alpha-1 (Homo sapiens) (UniProt Q15418); experiment: Binding affinity to wild-type human partial length N-terminal RSK1 Kinase domain 1 (M1 to E388 residues) expressed in bacterial expression system assessed as remaining unbound target protein level at 1000 nM by Kinomescan method relative to control
[20] = molecular target: Serine/threonine-protein kinase tousled-like 2 (Homo sapiens) (UniProt Q86UE8); experiment: Binding affinity to wild-type human partial length TLK2 (E424 to N749 residues) expressed in bacterial expression system assessed as remaining unbound target protein level at 1000 nM by Kinomescan method relative to control

Chain of Serine/threonine-protein kinase PAK 5 (Homo sapiens) (Q9P286 whole entry, looked up, the tested form may be a part): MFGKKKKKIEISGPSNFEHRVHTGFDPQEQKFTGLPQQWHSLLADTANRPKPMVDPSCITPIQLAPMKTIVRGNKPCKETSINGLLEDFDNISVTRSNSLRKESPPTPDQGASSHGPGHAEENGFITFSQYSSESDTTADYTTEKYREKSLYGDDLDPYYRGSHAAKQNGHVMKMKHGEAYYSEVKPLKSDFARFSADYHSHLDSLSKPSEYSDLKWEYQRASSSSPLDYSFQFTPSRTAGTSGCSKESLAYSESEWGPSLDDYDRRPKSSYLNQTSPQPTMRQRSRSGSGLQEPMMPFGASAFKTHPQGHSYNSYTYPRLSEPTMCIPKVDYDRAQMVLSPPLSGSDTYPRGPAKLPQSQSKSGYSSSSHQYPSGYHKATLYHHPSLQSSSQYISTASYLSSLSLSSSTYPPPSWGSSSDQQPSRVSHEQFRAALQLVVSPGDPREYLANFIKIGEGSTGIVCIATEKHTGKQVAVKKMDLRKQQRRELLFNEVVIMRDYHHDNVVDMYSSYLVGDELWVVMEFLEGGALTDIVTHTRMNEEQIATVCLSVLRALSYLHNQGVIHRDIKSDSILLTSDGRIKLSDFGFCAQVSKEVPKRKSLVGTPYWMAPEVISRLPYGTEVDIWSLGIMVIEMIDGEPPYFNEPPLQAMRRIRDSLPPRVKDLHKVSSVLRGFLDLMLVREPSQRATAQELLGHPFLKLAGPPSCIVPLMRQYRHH
Chain of Macrophage colony-stimulating factor 1 receptor (Homo sapiens) (P07333 whole entry, the tested form may be a part): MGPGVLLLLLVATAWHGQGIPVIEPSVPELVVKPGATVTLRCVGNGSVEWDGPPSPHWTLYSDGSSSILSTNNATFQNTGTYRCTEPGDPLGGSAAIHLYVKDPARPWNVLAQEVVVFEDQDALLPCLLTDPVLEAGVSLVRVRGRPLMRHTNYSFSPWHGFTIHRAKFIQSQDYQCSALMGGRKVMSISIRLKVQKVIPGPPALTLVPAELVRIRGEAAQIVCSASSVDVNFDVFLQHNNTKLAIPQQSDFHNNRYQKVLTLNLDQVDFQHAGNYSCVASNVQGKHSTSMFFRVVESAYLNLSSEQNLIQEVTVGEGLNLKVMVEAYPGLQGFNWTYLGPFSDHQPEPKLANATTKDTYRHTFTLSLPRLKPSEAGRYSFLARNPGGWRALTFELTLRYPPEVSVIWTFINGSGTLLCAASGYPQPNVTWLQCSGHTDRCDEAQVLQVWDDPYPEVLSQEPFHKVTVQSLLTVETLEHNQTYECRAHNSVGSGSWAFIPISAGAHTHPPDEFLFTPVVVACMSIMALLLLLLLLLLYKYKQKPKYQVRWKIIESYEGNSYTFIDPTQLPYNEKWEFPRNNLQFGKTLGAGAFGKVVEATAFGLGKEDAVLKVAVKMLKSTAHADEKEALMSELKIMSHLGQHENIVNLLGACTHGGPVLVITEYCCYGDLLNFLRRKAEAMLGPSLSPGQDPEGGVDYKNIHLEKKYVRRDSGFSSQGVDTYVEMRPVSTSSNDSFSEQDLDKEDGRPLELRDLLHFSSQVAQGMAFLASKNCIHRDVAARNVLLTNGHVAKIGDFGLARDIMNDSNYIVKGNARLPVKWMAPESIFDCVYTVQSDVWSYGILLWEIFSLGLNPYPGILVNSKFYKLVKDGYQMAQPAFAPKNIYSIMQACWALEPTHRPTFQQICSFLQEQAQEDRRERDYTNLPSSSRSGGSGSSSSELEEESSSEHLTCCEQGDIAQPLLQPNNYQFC
Chain of Ribosomal protein S6 kinase alpha-1 (Homo sapiens) (Q15418 whole entry, the tested form may be a part): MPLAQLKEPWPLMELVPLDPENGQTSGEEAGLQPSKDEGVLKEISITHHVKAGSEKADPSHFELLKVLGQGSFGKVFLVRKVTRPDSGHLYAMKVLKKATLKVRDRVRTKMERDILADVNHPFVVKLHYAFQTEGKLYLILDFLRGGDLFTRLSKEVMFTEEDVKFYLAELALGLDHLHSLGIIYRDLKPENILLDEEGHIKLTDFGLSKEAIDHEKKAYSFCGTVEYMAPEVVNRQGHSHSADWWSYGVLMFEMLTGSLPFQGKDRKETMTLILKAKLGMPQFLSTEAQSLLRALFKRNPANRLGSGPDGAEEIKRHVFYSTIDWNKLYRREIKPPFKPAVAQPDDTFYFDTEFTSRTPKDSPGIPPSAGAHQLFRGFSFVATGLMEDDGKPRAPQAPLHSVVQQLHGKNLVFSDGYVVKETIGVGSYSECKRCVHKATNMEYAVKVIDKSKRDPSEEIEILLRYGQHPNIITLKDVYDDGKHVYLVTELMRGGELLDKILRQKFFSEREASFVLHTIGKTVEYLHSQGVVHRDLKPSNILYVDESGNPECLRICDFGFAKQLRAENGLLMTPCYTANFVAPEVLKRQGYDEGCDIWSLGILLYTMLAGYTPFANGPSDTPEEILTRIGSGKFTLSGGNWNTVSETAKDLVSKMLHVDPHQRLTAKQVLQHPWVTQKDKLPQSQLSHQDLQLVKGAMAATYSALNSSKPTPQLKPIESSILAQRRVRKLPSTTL
Chain of Epidermal growth factor receptor (Homo sapiens), P00533 [UNDEFINED MUTATION] (P00533 whole entry, looked up, stated change not applied): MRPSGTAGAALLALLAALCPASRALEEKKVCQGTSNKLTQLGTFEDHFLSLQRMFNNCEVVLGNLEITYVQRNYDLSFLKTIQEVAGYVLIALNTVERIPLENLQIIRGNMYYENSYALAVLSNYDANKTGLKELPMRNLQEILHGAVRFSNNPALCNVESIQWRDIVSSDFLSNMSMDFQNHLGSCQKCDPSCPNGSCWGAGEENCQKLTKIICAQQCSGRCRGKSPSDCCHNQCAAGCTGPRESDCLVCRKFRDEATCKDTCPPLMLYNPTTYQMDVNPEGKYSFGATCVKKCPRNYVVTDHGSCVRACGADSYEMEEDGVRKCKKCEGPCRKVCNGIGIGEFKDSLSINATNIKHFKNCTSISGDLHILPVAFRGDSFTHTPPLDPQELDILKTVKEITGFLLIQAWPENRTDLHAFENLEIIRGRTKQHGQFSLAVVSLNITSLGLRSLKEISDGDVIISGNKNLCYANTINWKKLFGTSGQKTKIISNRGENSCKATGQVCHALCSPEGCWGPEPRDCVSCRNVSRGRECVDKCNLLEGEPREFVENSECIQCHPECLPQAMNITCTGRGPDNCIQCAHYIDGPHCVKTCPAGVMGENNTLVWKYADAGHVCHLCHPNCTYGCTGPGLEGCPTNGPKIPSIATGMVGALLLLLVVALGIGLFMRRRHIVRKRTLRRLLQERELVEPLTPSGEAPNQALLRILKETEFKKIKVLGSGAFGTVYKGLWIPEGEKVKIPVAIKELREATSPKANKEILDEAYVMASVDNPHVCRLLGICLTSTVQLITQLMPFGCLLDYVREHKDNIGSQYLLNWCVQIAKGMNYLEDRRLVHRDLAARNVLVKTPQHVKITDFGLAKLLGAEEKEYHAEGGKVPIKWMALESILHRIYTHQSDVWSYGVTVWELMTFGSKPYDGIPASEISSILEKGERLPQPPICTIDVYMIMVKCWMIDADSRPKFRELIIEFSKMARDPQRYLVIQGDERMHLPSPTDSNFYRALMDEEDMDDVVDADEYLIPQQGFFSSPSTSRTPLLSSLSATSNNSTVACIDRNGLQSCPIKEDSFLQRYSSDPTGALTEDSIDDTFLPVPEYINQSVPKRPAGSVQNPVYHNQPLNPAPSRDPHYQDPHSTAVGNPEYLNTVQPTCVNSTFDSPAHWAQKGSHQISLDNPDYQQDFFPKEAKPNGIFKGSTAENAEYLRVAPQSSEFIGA
Chain of Serine/threonine-protein kinase 26 (Homo sapiens) (Q9P289 2-416 limits assumed): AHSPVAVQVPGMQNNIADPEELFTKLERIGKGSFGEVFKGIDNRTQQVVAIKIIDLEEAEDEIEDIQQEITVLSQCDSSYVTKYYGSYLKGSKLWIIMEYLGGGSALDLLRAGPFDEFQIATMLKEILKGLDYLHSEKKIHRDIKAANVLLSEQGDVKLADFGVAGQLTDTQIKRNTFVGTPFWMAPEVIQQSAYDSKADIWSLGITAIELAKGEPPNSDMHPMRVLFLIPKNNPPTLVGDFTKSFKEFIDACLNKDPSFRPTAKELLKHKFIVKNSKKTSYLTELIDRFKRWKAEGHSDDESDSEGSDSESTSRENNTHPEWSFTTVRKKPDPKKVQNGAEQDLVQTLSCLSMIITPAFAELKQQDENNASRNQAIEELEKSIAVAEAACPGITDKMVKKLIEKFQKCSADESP
Chain of Calcium/calmodulin-dependent protein kinase kinase 2 (Homo sapiens) (Q96RR4 2-588 limits assumed): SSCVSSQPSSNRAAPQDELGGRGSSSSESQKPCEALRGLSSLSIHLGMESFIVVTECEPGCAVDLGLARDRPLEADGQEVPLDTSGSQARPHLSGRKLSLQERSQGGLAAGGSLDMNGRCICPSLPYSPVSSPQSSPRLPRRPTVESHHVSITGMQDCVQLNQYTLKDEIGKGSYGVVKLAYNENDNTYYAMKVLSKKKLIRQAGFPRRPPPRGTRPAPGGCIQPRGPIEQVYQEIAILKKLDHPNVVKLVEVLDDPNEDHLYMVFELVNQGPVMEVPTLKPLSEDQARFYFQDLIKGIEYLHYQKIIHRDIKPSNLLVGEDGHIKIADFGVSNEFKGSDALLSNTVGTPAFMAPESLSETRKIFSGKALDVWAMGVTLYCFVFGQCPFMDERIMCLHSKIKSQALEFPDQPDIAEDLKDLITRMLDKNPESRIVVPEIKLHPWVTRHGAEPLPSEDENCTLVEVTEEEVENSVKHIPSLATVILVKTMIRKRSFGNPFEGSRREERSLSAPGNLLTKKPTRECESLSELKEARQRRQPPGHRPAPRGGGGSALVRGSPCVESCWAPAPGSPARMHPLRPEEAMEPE
Chain of Cyclin-dependent kinase-like 1 (Homo sapiens) (Q00532 whole entry, the tested form may be a part): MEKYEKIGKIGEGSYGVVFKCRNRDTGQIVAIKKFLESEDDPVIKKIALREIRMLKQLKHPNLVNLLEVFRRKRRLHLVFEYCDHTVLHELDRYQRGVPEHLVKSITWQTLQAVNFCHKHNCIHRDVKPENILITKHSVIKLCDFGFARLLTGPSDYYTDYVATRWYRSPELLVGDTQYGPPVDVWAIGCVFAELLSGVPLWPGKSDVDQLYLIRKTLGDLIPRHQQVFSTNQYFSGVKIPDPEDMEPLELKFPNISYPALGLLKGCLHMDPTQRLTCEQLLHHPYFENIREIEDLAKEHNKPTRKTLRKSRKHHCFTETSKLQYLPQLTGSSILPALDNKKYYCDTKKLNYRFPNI

`COCCN[C@H]1CC[C@H](Nc2cc(-c3csc(NCC4(C#N)CCOCC4)n3)c(Cl)cn2)CC1` gave an MRT inf [1] of 29.2 h, an Activity [2] of 86% and an Activity [3] of 85%. The Activity [4] was 100%, the Activity [5] was 69% and the Activity [6] was 96%. It also gave an Activity [7] of 90%, an Activity [8] of 96% and an Activity [9] of 92%. For the same compound, the Activity [10] was 83%, the Activity [11] was 94% and the Activity [12] was 95%. For the same compound, the Activity [13] was 86%, the Activity [14] was 96% and the Activity [15] was 93%. It also gave an Activity [16] of 98%, an Activity [17] of 99% and an Activity [18] of 90%. It also gave an Activity [19] of 94% and an Activity [20] of 99%.
